Screens: PubChem BioAssay, The Scripps Research Institute Molecular Screening Center
The list is not random: actives were taken first. Their share in the collection is about 1.2%.
bovine MsrA act: bovine methionine sulfoxide reductase A activation | purified bovine MsrA, absorbance read-out | AID 602163 | hit rate 0.3% among 360,000 | activation, % at 10.6 µM; in the data active means activation above about 7.5%
proCasp3 act: activators of human procaspase-3 | hit rate 0.11% among 330,000 | recombinant procaspase-3 D3A, Ac-DEVD-pNA absorbance 405 nm | activation, % at 8.5 µM;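 active means activation above the mean of all tested compounds plus 3 SD, cut at about 21% in these data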
Target sequence (P42574 whole entry D9A/D28A/D175A): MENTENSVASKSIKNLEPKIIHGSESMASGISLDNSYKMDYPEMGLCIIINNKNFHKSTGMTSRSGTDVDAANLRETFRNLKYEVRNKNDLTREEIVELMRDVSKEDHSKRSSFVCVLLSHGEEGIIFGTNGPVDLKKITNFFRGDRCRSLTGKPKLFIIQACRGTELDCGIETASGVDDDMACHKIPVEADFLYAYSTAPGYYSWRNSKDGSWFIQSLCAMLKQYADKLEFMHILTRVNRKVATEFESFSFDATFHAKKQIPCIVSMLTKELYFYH
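Evaluation: percent activation relative to control range; Material: Procaspase-3 D3A mutant, all three cleavage aspartates alanine; Compound: single dose, 8.5 µM nominal compound, 0.8% DMSO; Replication: one well per compound; Signal: absorbance at 405 nm, 0 and 120 min; Schedule: 1 h preincubation plus 2 h reaction at 25 °C.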
procasp7 counter: counter-screen for procaspase-3 activators: activators of human procaspase-7; P55210; recombinant procaspase-7, Ac-DEVD-pNA absorbance 405 nm; D23A/D198A/D206A triple mutant, cannot self-cleave; scale: DMSO 0, 5 µM enzyme 100; activation, % at 8.5 µM; hit rate 0.093% among 330,000;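 active means percent activation above the screen-wide mean plus 3 SD, cut at about 25% in these data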
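Test system: Procaspase-7 triple mutant (PC-7 D3A). Also added: Ac-DEVD-pNA substrate, 400 µM as added. Schedule: 1 h enzyme–compound preincubation and 2 h substrate reaction, both 25 °C. Signal: p-Nitroaniline absorbance at 405 nm, read at 0 and 120 min. Control set: low DMSO alone, high DMSO plus 5 µM PC-7.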
MsrA inh: inhibitors of bovine MsrA; purified bovine MsrA, absorbance read-out; inhibition, % at 15.5 µM; hit rate 0.75% among 360,000; in the data active means inhibition above about 4.5%
MsrA activ conf: bovine methionine sulfoxide reductase A activation confirmed | shares compounds with bovine MsrA act | purified bovine MsrA, absorbance read-out | activation, % at 10.6 µM | hit rate 12% among 1,000 | AID 602270; in the data active means activation above about 4%;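 further: enzyme coupled to thioredoxin and thioredoxin reductase with NADPH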
Large screens that a line does not name were inactive (follow-up assays come after a bar, where shown).

O=C(NCc1ccccc1)[C@H]1CCCN1C(=O)[C@H]1CCCN1C(=O)c1ccccc1C(F)(F)F	none (no result: bovine MsrA act, proCasp3 act, procasp7 counter)
Cc1ccc2[nH]c(=O)c(CN(Cc3cccnc3)Cc3nnnn3CC3CCCO3)cc2c1 (stereo not given)	none
C[C@H](CO)N1C[C@H](C)[C@@H](CN(C)S(=O)(=O)c2ccc3c(c2)OCCCO3)OCc2cnnn2CCCC1=O	none (no result: proCasp3 act, procasp7 counter)
Cc1ccc(-n2c([C@@H]3C[C@H]3c3ccccc3)n[nH]c2=S)cc1	bovine MsrA act 8.9 | MsrA activ conf inactive
COc1ccc(S(=O)(=O)N2CCCC(C(=O)NCc3cccnc3)C2)cc1 (stereo not given)	none
O=C(C[C@H]1C[C@@H]2c3cc(NS(=O)(=O)c4ccccc4)ccc3O[C@@H]2[C@H](CO)O1)N1CCOCC1	bovine MsrA act 14 (no result: proCasp3 act, procasp7 counter) | MsrA activ conf inactive
Cc1[nH]c(=S)sc1Cc1ccc(Cl)c(Cl)c1	none (no result: bovine MsrA act)
CCN(C(=O)CSc1nc2nc(C)cc(C)n2n1)c1cccc(C)c1	none
CC1CCCN(CCCNC(=O)c2coc3nc4ccccc4nc23)C1 (stereo not given)	none
COC(=O)[C@]12C[C@H](CC(=O)NCc3ccc(C)o3)C(=O)N(Cc3ccc4c(c3)OCO4)C1=C[C@H](C(C)(C)C)O[C@@H]2C	none (no result: bovine MsrA act, proCasp3 act, procasp7 counter)
O=C(CSc1nnc(Cc2ccccc2)o1)NCCN1C(=O)CSC1=O	bovine MsrA act 19.4 | MsrA activ conf inactive
OCc1ccccc1SSc1ccccc1CO	bovine MsrA act 11 | MsrA activ conf 6.4
Cc1cccc(C)c1NC(=O)COC(=O)C1CC1	bovine MsrA act 9.7 | MsrA activ conf inactive
C[C@@H]1C=CCCO[C@]12C(=O)N(Cc1ccc(Br)cc1)c1ccccc12	none (no result: bovine MsrA act, proCasp3 act, procasp7 counter)
Cc1nc2c3cc(F)ccc3n(Cc3ccc(F)cc3)c2s1	none
O=C(N/N=C/c1c[nH]c2ccccc12)c1cccc(O)c1	none
COc1cccc(NC(=O)CN(C)CC(=O)NCc2ccc3c(c2)OCO3)c1	bovine MsrA act 11 | MsrA activ conf inactive
CC(C)(C)c1cc(C(=O)N/N=C/c2ccc(-c3ccccc3[N+](=O)[O-])o2)n[nH]1	none
O=c1c2ccc(F)cc2sn1-c1ccccc1	bovine MsrA act 13 (no result: proCasp3 act, procasp7 counter) | MsrA activ conf 8.0
CCCCOC(=O)Nc1ccccc1C(=O)N1CCCC1	bovine MsrA act 15.4 | MsrA activ conf inactive
CC1(C)OC(=O)C2=C(CC(CCc3ccccc3)OC2c2cccc(C(F)(F)F)c2)O1 (stereo not given)	none (no result: bovine MsrA act, proCasp3 act, procasp7 counter)
CN(C)c1ccc2nc3ccc(=[N+](C)C)cc-3sc2c1	bovine MsrA act 23, MsrA inh 8.2 | MsrA activ conf 7.9
Cc1cc(=O)[nH]c(SCC(=O)N2CCc3ccccc3C2)n1	bovine MsrA act 9.5 | MsrA activ conf inactive
O=C1C(Cl)=C(NCc2cccnc2)C(=O)c2ccccc21	bovine MsrA act 11.8 | MsrA activ conf 6.1
COc1ccc(/C=N/Nc2ncnc(Cl)c2N)cc1OC	none
S=C1NCCOc2ccccc21	none (no result: bovine MsrA act, proCasp3 act, procasp7 counter)
COC(=O)c1cc(C)nc2c1c(C)nn2-c1ccccc1	bovine MsrA act 13 | MsrA activ conf inactive
COc1ccc(C(=O)C(=O)N2CCN(C(=O)c3ccccc3C(F)(F)F)CC2)cc1OC	none (no result: bovine MsrA act, proCasp3 act, procasp7 counter)
O=C1C(O)=CC(=C(c2ccccc2)c2ccccc2)c2ccccc21	bovine MsrA act 9.8 (no result: proCasp3 act, procasp7 counter) | MsrA activ conf inactive
Nc1[nH]c(C(=O)c2ccccc2)c(-c2ccccc2Br)c1C(=O)c1cccs1	none (no result: bovine MsrA act, proCasp3 act, procasp7 counter)
COC(=O)C1=C(C)N(Cc2ccccc2C(F)(F)F)C(=NCc2ccc(C(F)(F)F)cc2)NC1c1ccc(C(F)(F)F)cc1 (stereo not given)	none (no result: bovine MsrA act, proCasp3 act, procasp7 counter)
Cc1nnc(SCC(=O)NCCN2C(=O)CSC2=O)n1-c1ccccc1	none
COC(=O)N/N=C/c1ccc(-c2ccc(C)c(Cl)c2)o1	none
Cc1sc(NC(=O)CN2CCCC2)nc1-c1ccc2c(c1)CCN2C(=O)c1ccc(F)cc1	bovine MsrA act 12 | MsrA activ conf inactive
COc1ccc(/C=N/Nc2nnc(C)n2N)cc1OC(C)=O	bovine MsrA act 12 | MsrA activ conf inactive
COC(=O)c1sccc1NC(=O)c1ccc(C)o1	none
COc1cc2c(cc1OC)C(=O)C(c1ccc3c(c1)OCO3)CC2 (stereo not given)	none (no result: proCasp3 act, procasp7 counter)
